# Key:
# [1] = Metabolic stability in human liver microsomes assessed as compound remaining at 1 uM after 30 mins by LC/MS/MS analysis in presence of NADPH generating system; assay type: ADME; settings: read-out: Stability
# Method in brief: (§1)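 Compound at 1 μM incubated with human liver microsomes (1 mg/mL) at 37°C for 30 minutes, with or without an NADPH generating system. Read-out is percent of compound remaining. Values are the average of triplicates ± standard deviation.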
# [2] = Solubility of compound in sodium phosphate buffer at pH 7.4; assay type: physicochemical
# Method in brief: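 Measured in 0.1 M sodium phosphate buffer, pH 7.4, containing 1% DMSO; reported as a concentration range bracketing the solubility limit (μM).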
# [3] = molecular target: T1, Bifunctional epoxide hydrolase 2 (Homo sapiens, UniProt P34913); experiment: Inhibition of recombinant human soluble epoxide hydrolase using CMNPC as substrate by kinetic fluorescent assay
# T1 sequence (P34913 whole entry): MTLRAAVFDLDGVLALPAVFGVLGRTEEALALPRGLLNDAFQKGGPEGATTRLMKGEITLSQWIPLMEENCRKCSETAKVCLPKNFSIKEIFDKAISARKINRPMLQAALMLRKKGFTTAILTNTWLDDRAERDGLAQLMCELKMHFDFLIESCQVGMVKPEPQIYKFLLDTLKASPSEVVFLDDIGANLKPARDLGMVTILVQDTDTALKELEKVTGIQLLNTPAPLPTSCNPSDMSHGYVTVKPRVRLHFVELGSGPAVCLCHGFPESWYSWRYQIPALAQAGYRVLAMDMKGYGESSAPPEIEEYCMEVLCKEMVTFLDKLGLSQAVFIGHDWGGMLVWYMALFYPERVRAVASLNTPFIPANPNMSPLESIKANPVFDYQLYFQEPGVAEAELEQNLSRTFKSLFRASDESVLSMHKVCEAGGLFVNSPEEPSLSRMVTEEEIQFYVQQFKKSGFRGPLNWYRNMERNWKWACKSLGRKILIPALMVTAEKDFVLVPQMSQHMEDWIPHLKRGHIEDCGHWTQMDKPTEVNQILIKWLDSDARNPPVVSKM
# Method in brief: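 Recombinant purified human sEH, CMNPC substrate, kinetic fluorescence read-out; IC50 derived. Where reported, values are the mean ± standard deviation of three separate measurements.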
# [4] = Metabolic stability in human liver microsomes assessed as compound remaining at 1 uM after 30 mins by LC/MS/MS analysis in absence of NADPH generating system; assay type: ADME; settings: read-out: Stability; method in brief: as §1
Compound,"remaining at 0.5 h, 1 µM [1]",solubility [2],IC50 [3],"remaining at 0.5 h, 1 µM [4]"
Cc1ccc(-c2cc(CNC(=O)NCC34CC5CC(CC(C5)C3)C4)no2)cc1,0.4%,75 µM,0.0154 µM,97%
COc1ccc(-c2cc(CNC(=O)NCC34CC5CC(CC(C5)C3)C4)no2)cc1,0.8%,100 µM,0.0129 µM,87%
O=C(NCc1cc(-c2ccco2)on1)NCC12CC3CC(CC(C3)C1)C2,0.4%,75 µM,0.0049 µM,91%
Cc1cc(CNC(=O)NCC23CC4CC(CC(C4)C2)C3)on1,2.9%,450 µM,0.0067 µM,72%
CCc1cc(CNC(=O)NCC23CC4CC(CC(C4)C2)C3)on1,,300 µM,0.0294 µM,
CC(C)c1cc(CNC(=O)NCC23CC4CC(CC(C4)C2)C3)on1,,125 µM,0.0446 µM,
O=C(NCc1cc(-c2cccc(F)c2)no1)NCC12CC3CC(CC(C3)C1)C2,0.3%,75 µM,0.0166 µM,97%
O=C(NCc1cc(-c2ccc(F)cc2)no1)NCC12CC3CC(CC(C3)C1)C2,,50 µM,0.0105 µM,
CC(C)c1cc(CN(C)C(=O)NCC23CC4CC(CC(C4)C2)C3)no1,,200 µM,0.576 µM,
Cc1cc(C2CCCN2C(=O)NCC23CC4CC(CC(C4)C2)C3)no1 (stereo unspecified),,525 µM,0.524 µM,
CC(C)c1cc(C2CCCN2C(=O)NCC23CC4CC(CC(C4)C2)C3)no1 (stereo unspecified),,250 µM,0.247 µM,
CC(C)c1cc(CN(C)C(=O)NCC23CC4CC(CC(C4)C2)C3)on1,,350 µM,0.191 µM,
Cc1cc(C2CCCN2C(=O)NCC23CC4CC(CC(C4)C2)C3)on1 (stereo unspecified),,575 µM,0.091 µM,
Cc1ccc(-c2cc(CNC(=O)NC34CC5CC(C)(CC(C)(C5)C3)C4)no2)cc1,0.4%,125 µM,0.0258 µM,115%
COc1ccc(-c2cc(CNC(=O)NC34CC5CC(C)(CC(C)(C5)C3)C4)no2)cc1,0.4%,25 µM,0.015 µM,102%
CC12CC3CC(C)(C1)CC(NC(=O)NCc1cc(-c4ccco4)on1)(C3)C2,0.3%,75 µM,0.0041 µM,95%
Cc1cc(CNC(=O)NC23CC4CC(C)(CC(C)(C4)C2)C3)on1,0.1%,200 µM,0.123 µM,83%
CC12CC3CC(C)(C1)CC(NC(=O)NCc1cc(-c4cccc(F)c4)no1)(C3)C2,0.4%,75 µM,0.017 µM,92%

# From ChEMBL document CHEMBL3632545, “1,3-Disubstituted and 1,3,3-trisubstituted adamantyl-ureas with isoxazole as soluble epoxide hydrolase inhibitors” (Bioorg Med Chem Lett, 2015)
